Measurements gathered from unrelated publications.
Lines come from different studies, so protocols differ.
Target: Homeodomain-interacting protein kinase 1 (HIPK1, Homo sapiens, UniProt Q86Z02)
Read-out: enzyme activity
Mode: inhibitor

O=C(O)c1ccc2c(c1)nc(NCCc1cccc(F)c1)c1ncncc12
remaining activity (radiometric; 1 µM): 15%

COc1cc(Nc2cnc(C#N)c(O[C@H](C)CN(C)C)n2)ncc1-c1cnn(C)c1
remaining activity (radiometric; 10 µM): 107%

CC(C)(C)c1nc(-c2cccc(NS(=O)(=O)c3c(F)cccc3F)c2F)c(-c2ccnc(N)n2)s1
remaining activity (radiometric; 1 µM): 87%

Cn1c(=O)n(-c2ccc(C(C)(C)C#N)cc2)c2c3cc(-c4cnc5ccccc5c4)ccc3ncc21
remaining activity (10 µM): 89%

O=C(O)c1ccc2c(c1)nc(Nc1cccc(F)c1)c1ccncc12
remaining activity (radiometric; 1 µM): 6%

Cc1cnc(NC2CCOCC2)nc1-n1cnc(C(=O)NC(CN)c2cc(F)cc(Cl)c2)c1 (stereo not shown)
remaining activity (radiometric; 1 µM): 87%

CC(C)(C)c1nc2c(s1)c1nc(N)ncc1c1ccc(NS(=O)(=O)c3c(F)cccc3F)c(F)c12
remaining activity (radiometric; 1 µM): 81%

CCCOc1ccc(OC)c(F)c1C(=O)c1ccc(C(=O)N[C@@H]2CNC[C@H]2NC(=O)c2ccc3[nH]ncc3c2)cc1
remaining activity (10 µM): 97%

O=C(Nc1cnn(-c2csc(C(=O)NC3COC3)c2)c1)Nc1ccccc1Cl
remaining activity (5 µM): 96.3%

Oc1cccc(-c2nc(N3CCOCC3)c3oc4ncccc4c3n2)c1
remaining activity (10 µM): 63%

CC(C)(O)[C@H]1CC[C@H](Nc2ccc3ncc(-c4cccc(C(F)(F)F)c4)n3n2)CC1
remaining activity (1 µM): 83.9%

N#Cc1cccc(Nc2nc3cc(C(=O)O)ccc3c3cnccc23)c1
remaining activity (radiometric; 1 µM): 5%

CCN(CC)c1ccc(C2=NNC(=O)CC2C)cc1[N+](=O)[O-] (stereo not shown)
remaining activity (10 µM): 132%

O=C(O)c1ccc2c(c1)nc(NCc1ccccc1)c1ncncc12
remaining activity (radiometric; 1 µM): 70%

Cc1ccc(C(=O)Nc2ccc(CN3CCN(C)CC3)c(C(F)(F)F)c2)cc1C#Cc1cnc2cccnn12
remaining activity (23.5 nM): 86%

O=C(O)c1ccc2c(c1)nc(Nc1ccccc1Cl)c1ncncc12
remaining activity (radiometric; 1 µM): 13%

O=C(Nc1cnn(-c2csc(C(=O)NC3COC3)c2)c1)Nc1c(F)cccc1Cl
remaining activity (5 µM): 91.7%

O=C(O)c1ccc2c(c1)nc(Nc1ccc(Cl)cc1)c1ncncc12
remaining activity (radiometric; 1 µM): 4%

COc1cc(Cl)c(C(=O)N[C@@H](CN[C@H]2CC[C@@H](N)CC2)Cc2ccc(C#N)cc2)cc1-c1ccc(CN[C@H](C)c2ccc(C)cc2)o1
remaining activity (1 µM): 101%
